Measurements reported in PMC10286277 (ACS Omega, 2023).

Experiments:
pUC19 DNA = assay: Hydrolytic DNA cleavage, gel electrophoresis without external agent or light; format: biochemical; details: 400 μM, control experiments
Method in brief: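 pUC19 DNA (200 ng) in 50 mM Tris–HCl, pH 8, was incubated with test compound (0–400 μM) in 10 μL for 2 h at 37 °C, with no added agent and no light. Controls used Cu(OAc)₂·H₂O, free ligand or imidazole, each at 400 μM. Samples were run on 1% agarose in TAE (pH 8.4) for 1.5 h at 60 V, stained with 0.5 μg/mL ethidium bromide and imaged under UV for conversion to nicked circular form.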

cervical cancer HeLa = assay: MTT cell viability assay; format: cell-based, human; details: 24 h
Method in brief: (§1)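 Cells were seeded at 2×10^4 per well, held overnight at 37 °C in humidified CO₂ and treated with test compound at […] for 24 h. MTT (0.5 mg/mL) was added for 4 h in the dark and then removed. Formazan was dissolved in DMSO and absorbance read at 570 nm.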

breast cancer MDA-MB-231 = assay: MTT cell viability assay; format: cell-based, human; details: MDA-MB-231, 24 h
Method in brief: as §1

| Compound | DNA cleavage by starting materials alone (pUC19 DNA) | IC50 (cervical cancer HeLa) | sensitivity of cells in MTT cell viability assay (in words) (breast cancer MDA-MB-231) |
| --- | --- | --- | --- |
| 2-(2-Hydroxyphenyl)benzothiazoline | No cleavage was detected | – | – |
| CC(=O)[O-].CC(=O)[O-].O.[Cu+2] [Cu(OAc)2·H2O, copper(II) acetate monohydrate] | No cleavage was detected | – | – |
| N.N.[Cl][Pt][Cl] [cisplatin, reference compound] | – | 30.9 ± 0.45 µM | resistant |
| c1c[nH]cn1 [imidazole] | No cleavage was detected | – | – |
